The source of these data is ChEMBL document CHEMBL1833804, “Discovery of N-(3-(1-methyl-1,2,3,6-tetrahydropyridin-4-yl)-1H-indol-6-yl) thiophene-2-carboximidamide as a selective inhibitor of human neuronal nitric oxide synthase (nNOS) for the treatment of pain” (J Med Chem, 2011).

Calls of active or inactive are those of the source. The rule behind the calls is not given here.

Data set [1] deals with Gerbillinae. Nature of the data set: Neuroprotective activity in gerbil cerebral ischemia model. The class given is functional.
The target of data set [2] is Nitric oxide sythases; iNOS & nNOS (Homo sapiens) (UniProt P29475+P35228). As to the kind of experiment: Selectivity ratio of IC50 for human recombinant iNOS to IC50 for human recombinant nNOS. In outline:
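Recombinant human nNOS and iNOS were expressed in baculovirus-infected Sf9 cells, and the assay measured [³H]-L-arginine to [³H]-L-citrulline conversion. nNOS buffer: 40 mM HEPES pH 7.4 with CaCl₂, MgCl₂, BSA, 1 mM NADPH and 1.2 μM CaM. iNOS buffer: 100 mM HEPES pH 7.4 with 120 μM NADPH and 100 nM CaM. Compound was preincubated 15 min at RT, then reacted 45 min at 37 °C. Citrulline was separated on DOWEX and counted by scintillation, in duplicate. The ratio is IC50 iNOS/IC50 nNOS.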

For data set [3], the target named is T1, Nitric oxide synthase 3 (Homo sapiens) (UniProt P29474).
T1 sequence (whole entry): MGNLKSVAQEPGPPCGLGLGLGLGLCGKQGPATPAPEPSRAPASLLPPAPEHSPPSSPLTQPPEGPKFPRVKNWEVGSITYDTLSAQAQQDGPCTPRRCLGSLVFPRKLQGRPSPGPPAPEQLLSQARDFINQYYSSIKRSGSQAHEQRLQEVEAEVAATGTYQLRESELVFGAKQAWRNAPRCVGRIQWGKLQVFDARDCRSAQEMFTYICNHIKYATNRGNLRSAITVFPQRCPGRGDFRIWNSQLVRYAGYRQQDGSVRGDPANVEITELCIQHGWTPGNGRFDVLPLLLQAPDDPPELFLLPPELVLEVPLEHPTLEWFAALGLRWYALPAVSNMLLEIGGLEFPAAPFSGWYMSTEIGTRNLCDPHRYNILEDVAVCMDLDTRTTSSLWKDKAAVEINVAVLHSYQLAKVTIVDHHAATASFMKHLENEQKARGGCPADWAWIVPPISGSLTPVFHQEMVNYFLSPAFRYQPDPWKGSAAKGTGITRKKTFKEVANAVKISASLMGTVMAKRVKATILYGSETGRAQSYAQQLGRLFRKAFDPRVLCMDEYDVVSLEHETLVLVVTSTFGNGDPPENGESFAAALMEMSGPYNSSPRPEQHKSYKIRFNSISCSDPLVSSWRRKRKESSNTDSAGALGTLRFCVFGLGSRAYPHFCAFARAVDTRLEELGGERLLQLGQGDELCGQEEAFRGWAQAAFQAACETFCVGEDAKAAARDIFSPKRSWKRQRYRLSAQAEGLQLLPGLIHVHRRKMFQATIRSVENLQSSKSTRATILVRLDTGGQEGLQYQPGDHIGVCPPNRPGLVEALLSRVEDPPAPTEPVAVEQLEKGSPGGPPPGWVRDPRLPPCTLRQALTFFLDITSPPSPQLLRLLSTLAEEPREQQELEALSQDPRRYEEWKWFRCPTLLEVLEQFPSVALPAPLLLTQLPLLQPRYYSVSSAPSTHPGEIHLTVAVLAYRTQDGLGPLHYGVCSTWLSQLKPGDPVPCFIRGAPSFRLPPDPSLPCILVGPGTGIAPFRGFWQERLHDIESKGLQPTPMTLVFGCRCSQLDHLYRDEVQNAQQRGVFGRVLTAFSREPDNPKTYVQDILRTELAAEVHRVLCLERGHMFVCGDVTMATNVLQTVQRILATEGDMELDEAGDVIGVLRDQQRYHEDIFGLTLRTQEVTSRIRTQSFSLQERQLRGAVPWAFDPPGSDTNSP
Nature of the data set: Inhibition of eNOS in human arteries precontracted with U46619 assessed as inhibition of acteylcholine-induced vasorelaxation at 100 uM after 50 mins in the presence of 1 mM L-arginine. The procedure, abridged:
(§1)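 Human resistance artery rings of about 2 mm from surgical explants, wire-mounted in myograph baths of Krebs-bicarbonate PSS gassed with 95% O2/5% CO2 at 37 °C. Rings equilibrated at least 30 min with washes every 15 min, then standardised. Isometric tension recorded during ACh relaxation (10^-10 to 10^-5 M).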

Data set [4] deals with T1, Nitric oxide synthase 3 (Homo sapiens). Nature of the data set: Inhibition of eNOS in human arteries precontracted with U46619 assessed as inhibition of acteylcholine-induced vasorelaxation after 50 mins. In outline: as §1
Data set [5] deals with T2, Nitric oxide synthase 3 (Homo sapiens, UniProt P29474).
T2 sequence (P29474 whole entry): T1 sequence (whole entry)
As to the kind of experiment: Inhibition of human recombinant eNOS expressed in Sf9 cells assessed as inhibition of conversion of [3H]-L-arginine to [3H]-L-citrulline after 45 mins by liquid scintillation counting. In outline:
(§2)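 Recombinant human eNOS or nNOS from baculovirus-infected Sf9 cells in 40 mM HEPES pH 7.4 with 2.4 mM CaCl2, 1 mM MgCl2, 1 mg/mL BSA, 1 mM EDTA, 1 mM DTT, 1 μM FMN, 1 μM FAD, 10 μM BH4, 1 mM NADPH and 1.2 μM CaM. Compound preincubated 15 min at RT, then [3H]-L-arginine conversion ran 45 min at 37 °C. Stopped with pH 5.5 HEPES/EGTA/EDTA buffer. [3H]-citrulline separated on Dowex and counted by scintillation. Duplicates.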

Data set [6] has as its target Nitric oxide synthase, inducible (Homo sapiens, UniProt P35228). Nature of the data set: Inhibition of human recombinant iNOS expressed in Sf9 cells assessed as inhibition of conversion of [3H]-L-arginine to [3H]-L-citrulline after 45 mins by liquid scintillation counting. In outline:
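Recombinant human iNOS from baculovirus-infected Sf9 cells in 100 mM HEPES pH 7.4 with 1 mM CaCl2, 1 mM EDTA, 1 mM DTT, 1 μM FMN, 1 μM FAD, 10 μM BH4, 120 μM NADPH and 100 nM CaM. Compound preincubated 15 min at RT, then 45 min at 37 °C. [3H]-citrulline from [3H]-L-arginine separated on Dowex and counted by scintillation. Duplicates.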

Data set [7] concerns the target Nitric oxide synthase 1 (Homo sapiens, UniProt P29475). As to the kind of experiment: Inhibition of human recombinant nNOS expressed in Sf9 cells assessed as inhibition of conversion of [3H]-L-arginine to [3H]-L-citrulline after 45 mins by liquid scintillation counting. In outline:
as §2

The test system of data set [8] is Rattus norvegicus. Nature of the data set: Analgesic activity in rat SNL model assessed as reversal of thermal hyperalgesia at 60 mg/kg, ip administered as single dose measured at 90 mins. The class given is functional. Conditions: route intraperitoneal. The procedure, abridged: (§3)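 Rat Chung model: L5 and L6 spinal nerves tightly ligated with 4-0 silk distal to the DRG under halothane anaesthesia, animals recovered in individual cages. Single intraperitoneal dose, 10 or 60 mg/kg. Read-out was paw withdrawal latency to radiant heat, expressed as percent reversal of thermal hyperalgesia over time after dosing.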

Data set [9] deals with T3, Cytochrome P450 1A2 (Homo sapiens, UniProt P05177).
T3 sequence (P05177 whole entry): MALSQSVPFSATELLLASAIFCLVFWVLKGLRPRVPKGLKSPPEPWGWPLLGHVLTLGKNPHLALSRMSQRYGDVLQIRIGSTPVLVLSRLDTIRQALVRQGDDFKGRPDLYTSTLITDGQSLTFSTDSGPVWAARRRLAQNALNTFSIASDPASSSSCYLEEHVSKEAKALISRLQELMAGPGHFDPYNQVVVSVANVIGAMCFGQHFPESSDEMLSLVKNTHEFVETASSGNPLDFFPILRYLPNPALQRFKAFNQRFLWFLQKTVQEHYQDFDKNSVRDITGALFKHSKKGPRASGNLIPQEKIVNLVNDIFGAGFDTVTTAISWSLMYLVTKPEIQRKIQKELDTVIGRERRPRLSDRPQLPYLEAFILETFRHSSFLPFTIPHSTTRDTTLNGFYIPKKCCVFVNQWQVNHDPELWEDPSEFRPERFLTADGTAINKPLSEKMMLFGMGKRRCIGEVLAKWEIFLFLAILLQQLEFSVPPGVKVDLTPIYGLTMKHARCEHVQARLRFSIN
As to the kind of experiment: Inhibition of CYP1A2 using CEC as substrate. The class given is ADME. In outline: (§4)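 Insect-cell microsomes expressing single human CYP isozymes, incubated at 37 °C with an NADPH regenerating system (NADP+, glucose-6-phosphate, G6P dehydrogenase, MgCl2) and an isozyme-specific fluorogenic substrate. Formation of the fluorescent metabolite was measured with and without test compound across 0.0457–100 μM. An enzyme-selective inhibitor served as positive control. Duplicate determinations, IC50 reported.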

Data set [10] relates to Rattus norvegicus. As to the kind of experiment: Analgesic activity in ip dosed rat spinal nerve ligation model assessed as reversal of thermal hyperalgesia measured after 60 to 120 mins. The class given is functional, organism-based. In outline:
as §3

Data set [11] deals with T4, Cytochrome P450 3A4 (Homo sapiens, UniProt P08684). Nature of the data set: Inhibition of CYP3A4 using BQ as substrate. The class given is ADME. In outline: as §4
T4 sequence (P08684 whole entry): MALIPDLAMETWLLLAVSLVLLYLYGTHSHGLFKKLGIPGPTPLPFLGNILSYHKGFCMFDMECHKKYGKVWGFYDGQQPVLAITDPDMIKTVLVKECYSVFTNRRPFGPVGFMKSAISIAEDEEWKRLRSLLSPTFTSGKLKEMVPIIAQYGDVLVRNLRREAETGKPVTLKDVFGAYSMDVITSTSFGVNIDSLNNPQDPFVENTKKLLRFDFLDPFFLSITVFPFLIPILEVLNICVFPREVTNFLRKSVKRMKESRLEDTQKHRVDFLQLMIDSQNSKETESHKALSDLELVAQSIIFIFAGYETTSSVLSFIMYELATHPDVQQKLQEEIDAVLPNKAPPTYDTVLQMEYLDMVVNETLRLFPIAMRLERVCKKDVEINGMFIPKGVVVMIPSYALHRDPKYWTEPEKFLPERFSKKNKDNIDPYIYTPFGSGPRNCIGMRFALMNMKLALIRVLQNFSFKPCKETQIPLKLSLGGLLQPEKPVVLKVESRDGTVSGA
The target in data set [12] is T1, Nitric oxide synthase 3 (Homo sapiens). Nature of the data set: Inhibition of eNOS in human arteries precontracted with U46619 assessed as inhibition of acteylcholine-induced vasorelaxation at 1 to 100 uM after 50 mins. In outline: as §1
For data set [13], the target named is Cytochrome P450 2C19 (Homo sapiens, UniProt P33261). As to the kind of experiment: Inhibition of CYP2C19 using CEC as substrate. Format: ADME. In outline: as §4
Cytochrome P450 2C19, sequence (P33261 whole entry): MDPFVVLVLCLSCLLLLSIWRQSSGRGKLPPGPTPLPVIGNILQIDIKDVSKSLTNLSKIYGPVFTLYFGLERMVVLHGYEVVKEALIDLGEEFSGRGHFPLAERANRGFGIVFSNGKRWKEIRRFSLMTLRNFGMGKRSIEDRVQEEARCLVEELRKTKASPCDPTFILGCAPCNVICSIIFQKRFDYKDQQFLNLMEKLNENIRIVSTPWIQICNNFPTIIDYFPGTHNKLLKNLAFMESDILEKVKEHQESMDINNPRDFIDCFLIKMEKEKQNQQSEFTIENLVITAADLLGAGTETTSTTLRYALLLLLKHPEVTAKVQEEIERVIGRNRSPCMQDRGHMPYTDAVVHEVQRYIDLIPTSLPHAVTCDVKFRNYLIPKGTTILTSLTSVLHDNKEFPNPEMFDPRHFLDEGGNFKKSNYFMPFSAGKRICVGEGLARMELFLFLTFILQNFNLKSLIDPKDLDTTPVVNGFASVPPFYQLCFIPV
Data set [14] has as its target T1, Nitric oxide synthase 3 (Homo sapiens). As to the kind of experiment: Inhibition of eNOS in human arteries precontracted with U46619 assessed as inhibition of acteylcholine-induced vasorelaxation at 1 to 100 uM after 50 mins in the presence of 1 mM L-arginine. In outline:
as §1

Data set [15] addresses Cytochrome P450 2C9 (Homo sapiens, UniProt P11712). As to the kind of experiment: Inhibition of CYP2C9 using MFC as substrate. Format: ADME. The procedure, abridged: as §4
Data set [16] deals with T4, Cytochrome P450 3A4. As to the kind of experiment: Inhibition of CYP3A4 using BFC as substrate. The class given is ADME. The procedure, abridged: as §4
Data set [17] has as its target Cytochrome P450 2D6 (Homo sapiens, UniProt P10635). Nature of the data set: Inhibition of CYP2D6 using AMMC as substrate. Format: ADME. In outline:
as §4

The species entered for data set [18] is Homo sapiens. Nature of the data set: Antimigraine activity in migraine patients relative to placebo treated control. The class given is functional.

Nitric oxide synthase, inducible, sequence (P35228 whole entry): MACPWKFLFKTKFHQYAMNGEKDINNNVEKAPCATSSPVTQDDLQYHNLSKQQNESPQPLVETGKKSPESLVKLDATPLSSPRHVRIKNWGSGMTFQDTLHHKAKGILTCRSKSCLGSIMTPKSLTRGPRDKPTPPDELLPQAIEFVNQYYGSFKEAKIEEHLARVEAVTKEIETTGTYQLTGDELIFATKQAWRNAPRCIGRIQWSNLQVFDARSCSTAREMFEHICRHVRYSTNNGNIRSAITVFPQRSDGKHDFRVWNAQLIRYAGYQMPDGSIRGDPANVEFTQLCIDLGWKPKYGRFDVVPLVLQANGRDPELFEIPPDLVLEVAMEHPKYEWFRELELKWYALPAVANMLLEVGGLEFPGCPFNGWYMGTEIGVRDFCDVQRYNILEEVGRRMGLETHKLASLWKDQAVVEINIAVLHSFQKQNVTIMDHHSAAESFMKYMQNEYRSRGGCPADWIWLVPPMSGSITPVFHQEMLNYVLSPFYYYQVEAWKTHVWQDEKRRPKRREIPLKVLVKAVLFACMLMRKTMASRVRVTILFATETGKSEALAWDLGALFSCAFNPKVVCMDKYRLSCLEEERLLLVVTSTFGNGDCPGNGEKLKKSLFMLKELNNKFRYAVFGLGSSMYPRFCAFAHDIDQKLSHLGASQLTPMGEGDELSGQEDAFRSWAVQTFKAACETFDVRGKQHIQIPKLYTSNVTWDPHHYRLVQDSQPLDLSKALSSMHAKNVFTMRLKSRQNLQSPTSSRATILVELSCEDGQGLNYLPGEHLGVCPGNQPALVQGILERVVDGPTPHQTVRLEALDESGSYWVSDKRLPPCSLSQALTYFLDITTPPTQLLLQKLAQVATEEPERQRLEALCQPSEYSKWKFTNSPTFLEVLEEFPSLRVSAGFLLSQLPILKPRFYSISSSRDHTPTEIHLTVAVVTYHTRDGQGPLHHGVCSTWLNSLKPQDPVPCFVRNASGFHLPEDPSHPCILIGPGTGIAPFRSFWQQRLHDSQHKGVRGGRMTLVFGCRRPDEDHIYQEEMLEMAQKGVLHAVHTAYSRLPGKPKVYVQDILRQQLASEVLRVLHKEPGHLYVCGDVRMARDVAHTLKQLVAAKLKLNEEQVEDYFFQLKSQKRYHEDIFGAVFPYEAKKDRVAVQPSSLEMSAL
Nitric oxide synthase 1, sequence (P29475 whole entry): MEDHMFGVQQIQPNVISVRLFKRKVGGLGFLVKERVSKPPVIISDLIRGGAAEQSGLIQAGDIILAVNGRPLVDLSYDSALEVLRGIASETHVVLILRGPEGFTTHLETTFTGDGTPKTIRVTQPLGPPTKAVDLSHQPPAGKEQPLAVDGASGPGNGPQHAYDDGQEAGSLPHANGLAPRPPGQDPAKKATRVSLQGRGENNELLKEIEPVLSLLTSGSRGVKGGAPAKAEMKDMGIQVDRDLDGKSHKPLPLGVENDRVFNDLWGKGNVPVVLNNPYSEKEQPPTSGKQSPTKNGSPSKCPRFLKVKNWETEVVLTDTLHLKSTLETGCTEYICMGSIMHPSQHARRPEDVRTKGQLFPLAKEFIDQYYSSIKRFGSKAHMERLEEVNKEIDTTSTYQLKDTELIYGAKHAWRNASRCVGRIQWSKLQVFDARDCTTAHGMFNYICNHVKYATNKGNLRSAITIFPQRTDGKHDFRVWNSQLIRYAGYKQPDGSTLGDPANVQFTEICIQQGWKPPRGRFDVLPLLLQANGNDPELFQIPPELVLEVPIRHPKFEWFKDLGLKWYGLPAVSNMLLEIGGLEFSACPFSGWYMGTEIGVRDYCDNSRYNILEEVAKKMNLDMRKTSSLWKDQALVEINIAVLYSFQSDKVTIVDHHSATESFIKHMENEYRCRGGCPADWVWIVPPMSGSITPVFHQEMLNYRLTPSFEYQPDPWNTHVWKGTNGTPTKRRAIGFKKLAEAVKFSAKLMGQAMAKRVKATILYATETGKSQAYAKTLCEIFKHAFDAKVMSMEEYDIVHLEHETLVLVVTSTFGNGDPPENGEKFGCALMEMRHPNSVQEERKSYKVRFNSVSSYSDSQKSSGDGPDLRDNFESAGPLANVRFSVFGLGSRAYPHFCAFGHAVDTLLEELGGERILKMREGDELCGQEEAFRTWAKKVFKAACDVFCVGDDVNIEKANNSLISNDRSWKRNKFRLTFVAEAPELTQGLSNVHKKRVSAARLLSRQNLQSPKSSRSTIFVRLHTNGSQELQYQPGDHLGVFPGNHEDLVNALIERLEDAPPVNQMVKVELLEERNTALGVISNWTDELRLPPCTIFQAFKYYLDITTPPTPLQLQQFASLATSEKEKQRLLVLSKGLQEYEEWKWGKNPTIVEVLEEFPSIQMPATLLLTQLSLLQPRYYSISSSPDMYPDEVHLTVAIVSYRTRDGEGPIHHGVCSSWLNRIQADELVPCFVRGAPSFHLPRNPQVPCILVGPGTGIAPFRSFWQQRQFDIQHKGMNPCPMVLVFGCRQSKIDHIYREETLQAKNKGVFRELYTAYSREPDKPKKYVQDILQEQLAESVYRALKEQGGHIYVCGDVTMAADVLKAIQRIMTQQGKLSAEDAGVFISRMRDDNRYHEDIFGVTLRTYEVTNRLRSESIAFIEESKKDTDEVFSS
Nitric oxide sythases; iNOS & nNOS (Homo sapiens), sequence (P29475 whole entry, looked up): as the sequence (P29475 whole entry) above
Nitric oxide sythases; iNOS & nNOS (Homo sapiens), sequence (P35228 whole entry, looked up): as the sequence (P35228 whole entry) above
Cytochrome P450 2C9, sequence (P11712 whole entry): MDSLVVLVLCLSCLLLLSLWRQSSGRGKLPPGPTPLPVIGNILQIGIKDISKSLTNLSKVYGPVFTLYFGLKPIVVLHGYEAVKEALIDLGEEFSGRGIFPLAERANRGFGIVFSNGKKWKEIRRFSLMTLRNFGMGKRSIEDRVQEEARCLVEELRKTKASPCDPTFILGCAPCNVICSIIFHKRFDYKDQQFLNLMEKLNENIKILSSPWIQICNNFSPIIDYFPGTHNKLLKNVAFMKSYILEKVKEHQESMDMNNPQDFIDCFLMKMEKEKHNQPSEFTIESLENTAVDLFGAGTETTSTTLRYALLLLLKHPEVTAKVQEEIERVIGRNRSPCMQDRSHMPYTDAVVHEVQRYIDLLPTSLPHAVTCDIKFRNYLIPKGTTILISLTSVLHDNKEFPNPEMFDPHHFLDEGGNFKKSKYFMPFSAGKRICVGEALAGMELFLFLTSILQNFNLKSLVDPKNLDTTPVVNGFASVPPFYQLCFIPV
Cytochrome P450 2D6, sequence (P10635 whole entry): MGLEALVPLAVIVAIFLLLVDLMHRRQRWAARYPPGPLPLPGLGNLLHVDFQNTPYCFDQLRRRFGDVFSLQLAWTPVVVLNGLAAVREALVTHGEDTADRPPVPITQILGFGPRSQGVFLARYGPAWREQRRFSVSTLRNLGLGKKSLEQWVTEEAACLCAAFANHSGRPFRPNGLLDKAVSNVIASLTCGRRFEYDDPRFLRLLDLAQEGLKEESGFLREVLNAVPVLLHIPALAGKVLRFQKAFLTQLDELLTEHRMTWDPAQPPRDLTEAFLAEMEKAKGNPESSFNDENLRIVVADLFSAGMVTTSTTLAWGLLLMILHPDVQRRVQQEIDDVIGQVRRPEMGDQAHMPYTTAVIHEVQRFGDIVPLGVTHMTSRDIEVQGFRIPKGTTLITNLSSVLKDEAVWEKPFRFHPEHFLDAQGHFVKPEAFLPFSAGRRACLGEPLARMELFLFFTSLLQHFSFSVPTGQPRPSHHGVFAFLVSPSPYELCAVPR

In [1], `FC(F)(F)c1ccccc1-n1ccnc1` had an Activity of 8%.
As for `N=C(Nc1ccc2c(C3CN4CCC3CC4)c[nH]c2c1)c1cccs1` (single isomer, unassigned; enantiomer 2), the Ratio IC50 in data set [2] was determined as 309.
Regarding `CN1CCC[C@@H]1CCn1ccc2ccc(/N=C(\N)c3cccs3)cc21`, in data set [2], the Ratio IC50 came to 225.
As to `COC(=O)[C@@H](N)CCCNC(=N)N[N+](=O)[O-]`, the inhibition entry in data set [3] is “inactive”. Moreover, the inhibition result in data set [4] was “Dose-dependent effect”. Besides, the IC50 turned out to be 0.68 µM in data set [5], 0.83 µM in data set [6] and 690 nM in data set [7]. The Ratio IC50 in [2] amounted to 1.2.
For the molecule `N=C(Nc1ccc2c(C3CN4CCC3CC4)c[nH]c2c1)c1cccs1` (racemic) [listing 1 of 2 here], the Ratio IC50 in [2] came out at 15.
With `N=C(Nc1ccc2c(C3CN4CCC3CC4)c[nH]c2c1)c1cccs1` (racemic) [listing 2 of 2 here], the IC50 in data set [5] stood at 33.3 µM; in [6] it was 18.4 µM; in [7] it was 1230 nM.
As to `CN1CC=C(c2c[nH]c3cc(NC(=N)c4cccs4)ccc23)CC1.Cl.Cl`, the results for the Activity in data set [8] and in [10] were 67% and “Dose-dependent effect”, respectively. Further, the half-inhibitory concentration (IC50) was more than 100 µM in data set [9] (read-out: IC50); 26.5 µM in data set [5]; more than 100 µM in data set [11]; 40.1 µM in data set [13]; 12.3 µM in [6]; 72.7 µM in [15] (read-out: IC50). Also, the IC50 stood at 74.8 µM in data set [16], 800 nM in [7] and 63.2 µM in data set [17]. Further, the inhibition result in [12] and in data set [14] was “inactive” each time. Further, in data set [2], the Ratio IC50 was 15.
Take `O=[N+]([O-])c1cccc2cn[nH]c12` [7-NITROINDAZOLE]: the Activity in data set [1] was determined as 22%.
As to `Cl.Cl.N=C(Nc1ccc2c(C3CN4CCC3CC4)c[nH]c2c1)c1cccs1` (single isomer, unassigned; enantiomer 2), the IC50 entry in data set [9] was “Not Active”; in data set [5], 40.6 µM; in data set [11], more than 100 µM; in [13], 49.6 µM; in data set [6] it was 139 µM; in [15] it was “Not Active”. For the same molecule, the IC50 in data set [16] is 100 µM; in data set [7] it was 450 nM; in [17], more than 100 µM.
Turning to `N=C(Nc1ccc(CCNCc2cccc(Cl)c2)cc1)c1cccs1`, the Activity in [1] is given as 44%.
Molecule `CNC(=N)NCCC[C@H](N)C(=O)O.Cl.Cl` came in with an Activity in [18] of 67%.
`N=C(Nc1ccc2c(C3=CN4CCC3CC4)c[nH]c2c1)c1cccs1`: the IC50 in data set [6] amounted to 8.4 µM; in data set [7], 1500 nM. Besides, the Ratio IC50 in data set [2] is 6.
Take `N=C(Nc1ccc2c(C3CN4CCC3CC4)c[nH]c2c1)c1cccs1` (single isomer, unassigned; enantiomer 1) [listing 1 of 2 here]: the Ratio IC50 in data set [2] is 98.
Take `CN1CCC(c2c[nH]c3cc(NC(=N)c4cccs4)ccc23)C1` (stereo unspecified): the IC50 in data set [6] turned out to be 2.6 µM. Further, the Ratio IC50 in data set [2] was 13.
As to `CN1CCC(c2c[nH]c3cc(NC(=N)c4cccs4)ccc23)CC1`, the IC50 in data set [5] came to 10.7 µM; in [7] it was 120 nM. Further, the Ratio IC50 in data set [2] turned out to be 78.
Regarding `N=C(Nc1ccc2c(C3CN4CCC3CC4)c[nH]c2c1)c1cccs1` (single isomer, unassigned; enantiomer 1) [listing 2 of 2 here], the IC50 in [5] worked out at 23.3 µM; in [6] it was 52.1 µM; in [7] it was 530 nM.
